Tests used:
[1] = target: T1, Urease subunit alpha/Urease subunit beta (Helicobacter pylori (strain ATCC 700392 / 26695) (Campylobacterpylori), UniProt P69996); test: Inhibition of Helicobacter pylori ATCC 43504 urease-mediated ammonia production preincubated for 1.5 hrs by indophenol method
[2] = target: T1, Urease subunit alpha/Urease subunit beta; test: Competitive inhibition of Helicobacter pylori ATCC 43504 urease using urea as substrate by Lineweaver-Burk/Dixon plot analysis
Procedure, shortened: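 Crude urease from H. pylori ATCC 43504, grown 24 h at 37 °C under microaerobic conditions in Brucella broth with 10% heat-inactivated horse serum. Enzyme (10 U) was pre-incubated with inhibitor for 1.5 h at room temperature. Ammonia was read by the indophenol method while urea varied at several inhibitor levels. Ki came from a Lineweaver–Burk slope replot x-intercept or a Dixon plot intersection. Run in triplicate.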

[3] = target: Urease subunit alpha/Urease subunit beta (Helicobacter pylori (strain ATCC 700392 / 26695) (Campylobacterpylori)) (UniProt P69996+P14916); test: Ratio of acetohydroxamic acid IC50 to compound IC50 for Helicobacter pylori ATCC 43504 urease
Chain of Urease subunit alpha/Urease subunit beta (Helicobacter pylori (strain ATCC 700392 / 26695) (Campylobacterpylori)) (P14916 whole entry, looked up): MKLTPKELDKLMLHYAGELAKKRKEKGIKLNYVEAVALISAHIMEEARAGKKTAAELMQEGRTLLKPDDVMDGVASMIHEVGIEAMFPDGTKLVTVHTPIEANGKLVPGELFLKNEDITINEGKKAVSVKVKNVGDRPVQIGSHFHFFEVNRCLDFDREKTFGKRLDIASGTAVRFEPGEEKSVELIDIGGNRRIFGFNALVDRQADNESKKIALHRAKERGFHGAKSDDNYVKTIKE
Chain of Urease subunit alpha/Urease subunit beta (Helicobacter pylori (strain ATCC 700392 / 26695) (Campylobacterpylori)) (P69996 whole entry, looked up): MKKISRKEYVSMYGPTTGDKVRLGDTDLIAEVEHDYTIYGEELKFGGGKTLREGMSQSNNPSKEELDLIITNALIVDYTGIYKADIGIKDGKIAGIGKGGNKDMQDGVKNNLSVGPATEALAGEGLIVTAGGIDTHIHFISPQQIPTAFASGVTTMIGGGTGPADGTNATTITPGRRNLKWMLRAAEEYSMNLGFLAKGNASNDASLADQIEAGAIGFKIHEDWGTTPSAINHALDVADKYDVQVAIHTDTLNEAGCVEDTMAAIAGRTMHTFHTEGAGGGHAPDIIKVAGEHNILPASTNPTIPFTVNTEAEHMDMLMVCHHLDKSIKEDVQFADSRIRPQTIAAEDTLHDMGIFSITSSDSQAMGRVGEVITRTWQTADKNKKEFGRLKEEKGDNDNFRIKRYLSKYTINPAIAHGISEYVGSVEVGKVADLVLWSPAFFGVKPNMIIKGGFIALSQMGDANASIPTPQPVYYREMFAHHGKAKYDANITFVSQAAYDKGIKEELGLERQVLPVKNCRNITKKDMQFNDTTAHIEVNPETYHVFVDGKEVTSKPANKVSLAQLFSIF

T1 sequence (P69996 whole entry): as the sequence (P69996 whole entry, looked up) above
T1 sequence (P14916 whole entry, further chain): as the sequence (P14916 whole entry, looked up) above

SMILES | IC50 [1] [µM] | Ki [2] [nM] | Ratio IC50 [3]
Oc1ccc(C2=COc3c(ccc(O)c3O)C2)cc1 | 0.85 | 641 | 20
COc1ccc(-c2coc3cc(OC)ccc3c2=O)cc1 | 3530 |  | 
COc1ccc(-c2coc3cc(O)ccc3c2=O)cc1 [FORMONONETIN] | 2000 |  | 
O=c1c(O)c(-c2ccc(O)c(O)c2)oc2cc(O)cc(O)c12 [QUERCETIN] | 11 |  | 
O=c1cc(-c2ccccc2)oc2cc(O)c(O)c(O)c12 [BAICALEIN] | 291 |  | 
Oc1cc(O)c2c(c1)OC(c1ccccc1)C=C2 (stereo not given) | 33.2 |  | 
COc1ccc(C2COc3cc(O)ccc3C2)cc1 (stereo not given) | 358 |  | 
O=C1CC(c2ccc(O)cc2)Oc2cc(O)cc(O)c21 (stereo not given) | 328 |  | 
COc1ccc(C2C=Cc3c(OC)c(OC)c(OC)c(OC)c3O2)cc1 (stereo not given) | 4170 |  | 
COc1cc(OC)c2c(=O)cc(-c3ccccc3)oc2c1 [CHRYSIN DIMETHYL ETHER] | 2180 |  | 
COc1ccc(-c2cc(=O)c3c(OC)c(OC)c(OC)c(OC)c3o2)cc1 [TANGERETIN] | 4630 |  | 
COc1ccc(C2CC(O)c3c(OC)c(OC)c(OC)c(OC)c3O2)cc1 (stereo not given) | 4850 |  | 
O=c1cc(-c2ccc(O)cc2)oc2cc(O)cc(O)c12 [APIGENIN] | 138 |  | 
Oc1ccc(C2COc3cc(O)ccc3C2)cc1 (stereo not given) | 92.9 |  | 
Oc1cc(O)c2c(c1)OC(c1ccc(O)c(O)c1)C=C2 (stereo not given) | 4.42 |  | 
O=c1cc(-c2ccccc2)oc2cc(O)cc(O)c12 [CHRYSIN] | 302 |  | 
O=c1cc(-c2ccc(O)c(O)c2)oc2cc(O)cc(O)c12 [LUTEOLIN] | 35.4 |  | 
COc1cc(O)c(C(=O)/C=C/c2ccccc2)c(OC)c1 [FLAVOKAWAIN B] | 1220 |  | 
COc1ccc(C2COc3cc(OC)ccc3C2)cc1 (stereo not given) | 1780 |  | 
COc1cc(O)c(C(=O)CCc2ccccc2)c(O)c1 | 978 |  | 
COc1ccc(C2=CCc3c(OC)c(OC)c(OC)c(OC)c3O2)cc1 | 3790 |  | 
O=c1c(-c2ccc(O)cc2)coc2cc(O)ccc12 [DAIDZEIN] | 556 |  | 
Oc1cc2c(c(O)c1O)C=CC(c1ccccc1)O2 (stereo not given) | 22.1 |  | 
COc1ccc(C2=COc3cc(O)ccc3C2)cc1 | 86.2 |  | 
COc1ccc(C(C)C(=O)c2ccc(O)cc2O)cc1 (stereo not given) | 1050 |  | 
COc1ccc(C2COc3cc(OC)ccc3C2O)cc1 (stereo not given) | 3870 |  | 
COc1ccc(C(C)C(=O)c2ccc(OC)cc2O)cc1 (stereo not given) | 2180 |  | 
COc1cc(O)c(C(=O)CCc2ccccc2)c(OC)c1 | 1670 |  | 

From ChEMBL document CHEMBL2375294, “Synthesis, structure-activity relationship analysis and kinetics study of reductive derivatives of flavonoids as Helicobacter pylori urease inhibitors” (Eur J Med Chem, 2013)
